Measurements taken from ChEMBL document CHEMBL3797062, “Diterpenes from the Trunk of Abies holophylla and Their Potential Neuroprotective and Anti-inflammatory Activities” (J Nat Prod, 2016).
Activity calls are given as the source filed them. The calls are words filed in the database; no cut-off is given here.

Key:
[1] = Cytotoxicity in human HCT116 cells by SRB assay; type: functional, cell-based; settings: HCT-116
[2] = Cytotoxicity in human SKOV3 cells by SRB assay; type: functional, cell-based; settings: SK-OV-3
[3] = tested on: C6; assay: Neuroprotective activity in rat C6 cells assessed as induction of NGF release at 20 uM after 24 hrs by ELISA; type: functional
Summary of the method: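 C6 glioma cells seeded at 1 × 10^5 cells/well. After 24 h, treated with compound at 20 μM in serum-free DMEM for a further 24 h. NGF secreted into the conditioned medium quantified by ELISA and expressed as % of untreated control (100%). 6-Shogaol positive control. Means ± SD of three independent experiments run in triplicate.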

[4] = tested on: BV-2; assay: (§1) Antiinflammatory activity in mouse BV2 cells assessed as inhibition of LPS-induced NO production after 24 hrs by Griess assay; type: functional, cell-based
Summary of the method: (§2)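 BV2 microglia seeded at 4 × 10^4 cells/well, given compound at various concentrations with LPS (100 ng/mL), incubated 24 h. Nitrite in the medium read with Griess reagent (0.1% N-1-naphthylethylenediamine dihydrochloride, 1% sulfanilamide in 5% phosphoric acid, equal volume of supernatant), absorbance at 570 nm after 10 min. Sodium nitrite standard curve. IC50 derived. L-NMMA positive control.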

[5] = Cytotoxicity in rat C6 cells assessed as cell viability at 20 uM after 24 hrs by MTT assay; type: cell-based; settings: read-out: Activity
Summary of the method: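 C6 glioma cells seeded at 1 × 10^5 cells/well. After 24 h, switched to serum-free DMEM with compound at 20 μM for a further 24 h. Viability by MTT, expressed as % of untreated control. Means ± SD of three independent experiments.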

[6] = tested on: A549; assay: Cytotoxicity in human A549 cells by SRB assay; type: functional, cell-based
[7] = tested on: SK-MEL-2; assay: Cytotoxicity in human SK-MEL-2 cells by SRB assay; type: functional, cell-based
[8] = as §1; type: functional, cell-based; settings: BV-2, 24 h; summary of the method: as §2
[9] = Cytotoxicity in LPS-activated mouse BV2 cells assessed as cell viability at 20 uM after 24 hrs by MTT assay; type: cell-based; settings: bv-2, 24 h
Summary of the method: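 Mouse microglial BV2 cells were seeded at 4 × 10^4 cells/well, treated with or without compound, stimulated with LPS (100 ng/mL), and incubated for 24 h. Viability was read by MTT assay, as the reduction of yellow MTT to purple formazan by viable cells.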

[10] = tested on: C6 (Rattus norvegicus); assay: Neuroprotective activity in rat C6 glioma cells assessed as induction of NGF release at 20 uM for 24 hrs

| Structure (SMILES) | IC50 [1] | IC50 [2] | Activity [3] | inhibition [4] | viability at 24 h, 20 µM [5] | IC50 [6] | IC50 [7] | IC50 [8] | Activity [9] | Activity [10] |
| --- | --- | --- | --- | --- | --- | --- | --- | --- | --- | --- |
| CC(C)c1ccc2c(c1)C(=O)C[C@H]1[C@](C)(C(=O)O)CCC[C@]21C | > 10 µM | > 10 µM | 201.8% | inactive | 104% | > 10 µM | > 10 µM | – | – | – |
| CC(C)[C@]12O[C@H]1CC1=C(CC[C@H]3[C@](C)(C(=O)O)CCC[C@]13C)[C@H]2O | > 10 µM | > 10 µM | – | inactive | – | > 10 µM | > 10 µM | – | – | – |
| CC(C)C1=C[C@@]23CC[C@@H]4[C@](C)(CCC[C@@]4(C)C(=O)O)[C@H]2C[C@@H]1OO3 | > 10 µM | > 10 µM | 153% | inactive | 102% | > 10 µM | > 10 µM | – | – | – |
| CC(C)[C@@]12C=C3[C@H](O)C[C@H]4[C@](C)(C(=O)O)CCC[C@]4(C)[C@]3(CC1)OO2 | > 10 µM | > 10 µM | 154.3% | inactive | 127% | > 10 µM | > 10 µM | – | – | – |
| CC(C)C1=C[C@@]2(O)CC[C@@H]3[C@](C)(CCC[C@@]3(C)C(=O)O)[C@H]2CC1=O | > 10 µM | > 10 µM | 166.1% | – | 91.2% | > 10 µM | > 10 µM | 56.1 µM | Non-toxic | – |
| CC(C)[C@]1(O)C=C2C(=O)C[C@@H]3[C@](C)(CCC[C@@]3(C)C(=O)O)[C@H]2CC1 | > 10 µM | > 10 µM | 175.6% | inactive | 94.5% | > 10 µM | > 10 µM | – | – | – |
| CC(C)[C@]12C=C3CC[C@H]4[C@](C)(C(=O)O)CCC[C@]4(C)[C@@]3(CC1)OO2 | > 10 µM | > 10 µM | 175.9% | – | 109% | > 10 µM | > 10 µM | 57.3 µM | Non-toxic | – |
| CC(C)[C@]12C=C3C(=O)C[C@H]4[C@](C)(C(=O)O)CCC[C@]4(C)[C@@]3(CC1)OO2 | > 10 µM | > 10 µM | – | – | – | > 10 µM | > 10 µM | 30.1 µM | Non-toxic | – |
| CC(C)[C@]12O[C@H]1C[C@@H]1[C@@]3(C)CCC[C@@](C)(C(=O)O)[C@@H]3CC[C@@]1(O)[C@H]2O | > 10 µM | > 10 µM | – | inactive | – | > 10 µM | > 10 µM | – | – | – |
| CC(C)[C@@]12CC[C@@H]3[C@@]4(C)CCC[C@@](C)(C(=O)O)[C@@H]4CC(=O)[C@]3(O)[C@@H]1O2 | > 10 µM | > 10 µM | 155% | inactive | 91.4% | > 10 µM | > 10 µM | – | – | – |
| COc1cc([C@@H]2c3cc4c(cc3[C@@H](O[C@@H]3O[C@@H]5CO[C@@H](C)O[C@H]5[C@H](O)[C@H]3O)[C@H]3COC(=O)[C@H]23)OCO4)cc(OC)c1O [ETOPOSIDE] | 1 µM | 2.6 µM | – | – | – | 1.4 µM | 1.5 µM | – | – | – |
| CC(C)(O)c1ccc2c(c1)C(=O)C[C@H]1[C@](C)(C(=O)O)CCC[C@]21C | > 10 µM | > 10 µM | 161.7% | inactive | 94.6% | > 10 µM | > 10 µM | – | – | – |
| CC(C)c1ccc2c(c1)CC[C@H]1[C@](C)(C(=O)O)CCC[C@]21C [DEHYDROABIETIC ACID] | > 10 µM | > 10 µM | 170.2% | inactive | 92.3% | > 10 µM | > 10 µM | – | – | – |
| CO[C@]12C(=O)C[C@@H]3[C@](C)(CCC[C@@]3(C)C(=O)O)[C@H]1CC[C@@]1(C(C)C)O[C@@H]21 | > 10 µM | > 10 µM | – | inactive | – | > 10 µM | > 10 µM | – | – | – |
| CC(C)(O)[C@]12O[C@H]1C[C@H]1C(=CC[C@@H]3[C@]1(C)CCC[C@@]3(C)C(=O)O)[C@H]2O | > 10 µM | > 10 µM | 158.6% | inactive | 92.5% | > 10 µM | > 10 µM | – | – | – |
| CCCCC/C=C/C(=O)CCc1ccc(O)c(OC)c1 [SHOGAOL] | – | – | – | – | 119% | – | – | – | – | 141.8% |
| CC(C)c1ccc2c(c1)[C@H](O)C[C@H]1[C@](C)(CO)CCC[C@]21C | > 10 µM | > 10 µM | 177.1% | inactive | 89.3% | > 10 µM | > 10 µM | – | – | – |
| CC(C)[C@]12C=C3[C@H](O)C[C@H]4[C@](C)(C(=O)O)CCC[C@]4(C)[C@@]3(CC1)OO2 | > 10 µM | > 10 µM | – | inactive | – | > 10 µM | > 10 µM | – | – | – |
| CC(C)(O)c1ccc2c(c1)CC[C@H]1[C@](C)(C(=O)O)CCC[C@]21C | > 10 µM | > 10 µM | 152.9% | inactive | 94.3% | > 10 µM | > 10 µM | – | – | – |
| CC(C)c1ccc2c(c1)[C@H](O)C[C@H]1C(C)(C)CCC[C@]21C | > 10 µM | > 10 µM | – | inactive | – | > 10 µM | > 10 µM | – | – | – |
| CC(C)c1ccc2c(c1)[C@H](O)C[C@H]1[C@](C)(C(=O)O)CCC[C@]21C | > 10 µM | > 10 µM | 204.3% | inactive | 101% | > 10 µM | > 10 µM | – | – | – |
| CO[C@@]1(C(C)C)C=C2[C@H](O)C[C@@H]3[C@](C)(CCC[C@@]3(C)C(=O)O)[C@H]2CC1 | > 10 µM | > 10 µM | 169.4% | inactive | 78.1% | > 10 µM | > 10 µM | – | – | – |
| CC(C)c1ccc2c(c1)[C@@H](O)C[C@H]1[C@](C)(C(=O)O)CCC[C@]21C | > 10 µM | > 10 µM | 165.1% | inactive | 96.2% | > 10 µM | > 10 µM | – | – | – |
| CC(C)c1ccc2c(c1)[C@H](O)C[C@H]1[C@](C)(COC(=O)CCC(=O)O)CCC[C@]21C [ABIESADINE F] | > 10 µM | > 10 µM | 142.2% | inactive | 98.2% | > 10 µM | > 10 µM | – | – | – |
| CC(C)(O)[C@]12O[C@H]1C[C@@H]1[C@@]3(C)CCC[C@@](C)(C(=O)O)[C@@H]3CC[C@@]13O[C@H]32 | > 10 µM | > 10 µM | – | inactive | – | > 10 µM | > 10 µM | – | – | – |
| CC(C)[C@]12O[C@H]1C[C@H]1C(=CC[C@@H]3[C@]1(C)CCC[C@@]3(C)C(=O)O)[C@H]2O | > 10 µM | > 10 µM | 193.9% | inactive | 73.1% | > 10 µM | > 10 µM | – | – | – |
| CC(C)(O)[C@]12O[C@H]1C[C@@H]1[C@@]3(C)CCC[C@@](C)(C(=O)O)[C@@H]3CC[C@@]1(O)[C@H]2O | > 10 µM | > 10 µM | – | inactive | – | > 10 µM | > 10 µM | – | – | – |
| CO[C@H]1C(=O)C2=C[C@@](O)(C(C)C)CC[C@@H]2[C@@]2(C)CCC[C@@](C)(C(=O)O)[C@H]12 | > 10 µM | > 10 µM | 170.2% | inactive | 96.2% | > 10 µM | > 10 µM | – | – | – |
| CO[C@@]1(C(C)C)C=C2C(=O)C[C@@H]3[C@](C)(CCC[C@@]3(C)C(=O)O)[C@H]2CC1 | > 10 µM | > 10 µM | – | inactive | – | > 10 µM | > 10 µM | – | – | – |
| CC(=O)OC[C@]1(C)CCC[C@]2(C)c3ccc(C(C)(C)O)cc3CC[C@@H]12 | > 10 µM | > 10 µM | 171.3% | inactive | 85.5% | > 10 µM | > 10 µM | – | – | – |
